Assay results reported in PubChem BioAssay.
Calls of active or inactive are those of the source.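 The calls were made as follows, unless noted: active = calcium signal cut by more than 3 SD below the full-agonist control yet still positive, in both repeats and the earlier primary screen; inactive = the rest.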

These compounds were tested on TRPC4 beta (transient receptor potential cation channel C4), mouse (assay: positive allosteric modulators of mouse TRPC4, confirmation, cell-based, Fluo-4, HEK293 TRPC4beta/mu-opioid (AID 2555;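 active = primary screen hit whose calcium fluorescence ratio, in both repeats, exceeds the weak agonist control mean by 3 SD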)). Settings: DAMGO EC20, Fluo-4 calcium flux, at 10 µM; stronger effect = higher value.
With `NC1=NC2(CCN(Cc3ccccc3)CC2)n2c(nc3ccccc32)N1` the outcome was “inactive”. `COc1ccc(CN2CCC(N(CCc3ccccc3)Cc3ccccc3)CC2)c(OC)c1` was tested, and the outcome was “inactive”. `CCc1ccc(C(=O)c2cnc3ccc(OC)cc3c2N2CCN(CC)CC2)cc1` was tested, and the outcome was “inactive”. With `S=C(NCCc1cnc[nH]1)NC1CCCC1` the outcome was “inactive”. For `O=C(NCc1ccccc1)C1=C[C@H](c2ccccc2)C[C@H](OCc2ccc(CO)cc2)O1`, the outcome was “inactive”. With `Cc1ccc(OCC(=O)N(C)CCc2ccccn2)cc1` the outcome was “inactive”. With `CC(C)(C)C(=O)/C=c1\s/c(=C\c2ccc(-c3ccc([N+](=O)[O-])cc3)o2)c(=O)n1CC(=O)NC(N)=O` the potentiation was 36% (active). With `NC(=O)C1CCCN(CCc2ccccc2)C1` (stereo not drawn) the outcome was “inactive”. With `Cc1cc2nc3s/c(=C/c4ccc(-c5ccccc5C(=O)O)o4)c(=O)n3c2cc1C` the outcome was “inactive”. With `COc1ccc(CNCc2cn(-c3cccc(F)c3)nc2-c2ccc(C)o2)cc1` the outcome was “inactive”. `CN(C)C(CNc1ccc(C(F)(F)F)cn1)c1ccccc1` (stereo not drawn) was tested, and the outcome was “inactive”. In the case of `CN(C)C(CNC(=O)c1cccc(S(=O)(=O)N(C)C)c1)c1ccccc1` (stereo not drawn), the outcome is reported as “inactive”. For `CCCc1c(O)nc(SCCN(CC)CC)[nH]c1=O`, the outcome was “inactive”. For `CCC(=O)N1CCc2cc(Br)cc(S(=O)(=O)NCCCN(CC)Cc3ccccc3)c21`, the outcome was “inactive”. With `Cc1ccc(Cn2c(SCCN3CCCCC3)nc3c2c(=O)n(C)c(=O)n3C)cc1` the potentiation was 13% (active). With `O=C(O)C1C2C=CC(C2)C1C(=O)N1CCN(C/C=C/c2ccccc2)CC1` (stereo not drawn) the outcome was “inactive”. In the case of `COc1ccc(C)c(NC(=O)NCCc2cnc[nH]2)c1`, the outcome is reported as “inactive”. For `OCCC1CN(Cc2ccccc2-c2ccco2)CCN1Cc1ccccc1` (stereo not drawn), the outcome was “inactive”. In the case of `COc1ccc(CCN(C)C(=O)C2CCCN(C3CCN(Cc4ccccc4)CC3)C2)cc1OC` (stereo not drawn), the outcome is reported as “inactive”. `CCOc1ccc(S(=O)(=O)Nc2cccc(C(=O)NCC(c3ccccc3)N(C)C)c2)cc1` (stereo not drawn) was tested, and the outcome was “inactive”. With `Cc1cc(C)cc(NC(=S)N2CCN(c3ncc(C(F)(F)F)cc3Cl)CC2)c1` the outcome was “inactive”. In the case of `COc1ccc(C(CNC(=O)c2cccc(Br)c2)N2CCCC2)cc1` (stereo not drawn), the outcome is reported as “inactive”. With `CC(C)n1cnc2c(N(C)c3ccccc3)nc(N(CCN(C)C)Cc3ccccc3)nc21` the outcome was “inactive”. For `Cc1cccn2c(CNCCc3ccccn3)c(C(=O)N3CCOCC3)nc12`, the outcome was “inactive”. In the case of `Cc1ccc(C)c(-n2cc(CNCCCn3cccn3)c(-c3ccccc3)n2)c1`, the outcome is reported as “inactive”. In the case of `Cc1csc2c(N3CCN(C(=O)Nc4ccc(OC(F)(F)F)cc4)CC3)ncnc12`, the outcome is reported as “inactive”. With `CN(CCc1ccccn1)C(=S)Nc1cccc(S(=O)(=O)N(C)C)c1` the outcome was “inactive”. With `Cc1ccc(NC(=S)NC2CC3CCC(C2)N3Cc2ccco2)c(C)c1` (stereo not drawn) the outcome was “inactive”. For `COc1cc2c(cc1OC)C(C)N(C(=O)C(NC(=O)c1ccccc1)C(C)C)CC2` (stereo not drawn), the outcome was “inactive”. `O=C(NC1CC1)C1=C[C@H](c2csc3ccccc23)C[C@H](OCc2ccc(CO)cc2)O1` was tested, and the outcome was “inactive”. With `Clc1ccc2nc(N3CCNCC3)nc(-c3ccccc3)c2c1` the outcome was “inactive”. `COc1ccc(C(CNC(=O)/C=C/c2c(Cl)nc3ccccn23)N(C)C)cc1` (stereo not drawn) was tested, and the outcome was “inactive”. `CC(=O)n1cc([C@H]2C=C(C(=O)NCc3ccccc3)O[C@@H](OCc3ccc(CO)cc3)C2)c2ccccc21` was tested, and the outcome was “inactive”. For `CCCn1ncc(CN2CCC(n3nccc3NC(=O)CCc3ccccc3)CC2)c1C`, the outcome was “inactive”. `CC(=O)NC(CC(=O)NCC(c1ccco1)N(C)C)c1ccccc1` (stereo not drawn) was tested, and the outcome was “inactive”. For `COc1ccc(C(=O)NNC(=S)NC(=O)c2cccs2)cc1`, the outcome was “inactive”. `COCCn1nnnc1C(c1cc2ccc(OC)cc2[nH]c1=O)N1CCN(C2CCCCC2)CC1` (stereo not drawn) was tested, and the outcome was “inactive”. With `O=C(c1sc2ccccc2c1Cl)N(Cc1ccccc1)C1CCS(=O)(=O)C1` (stereo not drawn) the outcome was “inactive”. `O=c1c(Cc2ccc(F)cc2)c(O)ccn1CCc1cnc[nH]1` was tested, and the outcome was “inactive”.

What follows are compounds tested against Short transient receptor potential channel 4 (Mus musculus) (UniProt Q9QUQ5) (assay: inhibitors of mouse TRPC4 channel, confirmation, cell-based, Fluo4, HEK293 TRPC4beta/mu-opioid (AID 2636)). Settings: DAMGO, Fluo4 calcium flux, at 10 µM; stronger effect = higher value.
Sequence of Short transient receptor potential channel 4 (Mus musculus) (Q9QUQ5 whole entry, looked up): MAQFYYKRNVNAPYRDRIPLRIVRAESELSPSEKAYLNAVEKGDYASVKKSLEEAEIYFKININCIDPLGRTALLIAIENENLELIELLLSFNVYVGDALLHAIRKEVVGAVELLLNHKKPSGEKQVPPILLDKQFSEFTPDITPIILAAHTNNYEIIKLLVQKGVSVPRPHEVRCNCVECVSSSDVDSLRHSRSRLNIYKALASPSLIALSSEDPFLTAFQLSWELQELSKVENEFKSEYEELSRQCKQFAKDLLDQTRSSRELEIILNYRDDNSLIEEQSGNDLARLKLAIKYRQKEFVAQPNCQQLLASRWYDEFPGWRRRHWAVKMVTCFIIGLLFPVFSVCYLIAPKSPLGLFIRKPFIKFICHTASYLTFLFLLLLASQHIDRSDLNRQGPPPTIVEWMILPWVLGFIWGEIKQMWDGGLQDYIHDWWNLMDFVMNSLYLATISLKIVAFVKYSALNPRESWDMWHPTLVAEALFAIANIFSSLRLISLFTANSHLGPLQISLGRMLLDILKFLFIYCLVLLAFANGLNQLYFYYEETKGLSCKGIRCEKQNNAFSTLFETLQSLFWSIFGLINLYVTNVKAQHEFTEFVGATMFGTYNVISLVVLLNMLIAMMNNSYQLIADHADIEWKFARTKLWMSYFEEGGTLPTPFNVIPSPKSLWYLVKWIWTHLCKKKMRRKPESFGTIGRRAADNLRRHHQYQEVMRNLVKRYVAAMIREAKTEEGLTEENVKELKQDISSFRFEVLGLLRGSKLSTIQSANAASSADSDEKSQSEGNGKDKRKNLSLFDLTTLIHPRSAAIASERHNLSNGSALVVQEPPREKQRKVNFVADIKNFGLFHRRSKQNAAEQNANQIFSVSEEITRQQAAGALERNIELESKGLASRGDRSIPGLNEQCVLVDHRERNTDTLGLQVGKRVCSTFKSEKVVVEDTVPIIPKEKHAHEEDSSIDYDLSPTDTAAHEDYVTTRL
Outline: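 Assay system: HEK293 cells stably co-expressing mouse TRPC4beta and mu-opioid receptor / Also added: DAMGO agonist, submaximal followed by maximal addition / Compound dosing: single final compound concentration of 10 µM / Times: compound pre-incubation 110 s before DAMGO / Detection: Fluo4 calcium flux fluorescence, kinetic read / Replicates: duplicate wells for each compound, averaged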
With `NC1=NC2(CCN(Cc3ccccc3)CC2)n2c(nc3ccccc32)N1` the outcome was “inactive”. `COc1ccc(CN2CCC(N(CCc3ccccc3)Cc3ccccc3)CC2)c(OC)c1` was tested, and the outcome was “inactive”. `CCc1ccc(C(=O)c2cnc3ccc(OC)cc3c2N2CCN(CC)CC2)cc1` was tested, and the outcome was “inactive”. In the case of `S=C(NCCc1cnc[nH]1)NC1CCCC1`, the outcome is reported as “inactive”. With `O=C(NCc1ccccc1)C1=C[C@H](c2ccccc2)C[C@H](OCc2ccc(CO)cc2)O1` the outcome was “inactive”. `Cc1ccc(OCC(=O)N(C)CCc2ccccn2)cc1` was tested, and the outcome was “inactive”. For `CC(C)(C)C(=O)/C=c1\s/c(=C\c2ccc(-c3ccc([N+](=O)[O-])cc3)o2)c(=O)n1CC(=O)NC(N)=O`, the outcome was “inactive”. With `NC(=O)C1CCCN(CCc2ccccc2)C1` (stereo not drawn) the outcome was “inactive”. `Cc1cc2nc3s/c(=C/c4ccc(-c5ccccc5C(=O)O)o4)c(=O)n3c2cc1C` was tested, and the outcome was “inactive”. For `COc1ccc(CNCc2cn(-c3cccc(F)c3)nc2-c2ccc(C)o2)cc1`, the outcome was “inactive”. In the case of `CN(C)C(CNc1ccc(C(F)(F)F)cn1)c1ccccc1` (stereo not drawn), the outcome is reported as “inactive”. `CN(C)C(CNC(=O)c1cccc(S(=O)(=O)N(C)C)c1)c1ccccc1` (stereo not drawn) was tested, and the outcome was “inactive”. For `CCCc1c(O)nc(SCCN(CC)CC)[nH]c1=O`, the outcome was “inactive”. With `CCC(=O)N1CCc2cc(Br)cc(S(=O)(=O)NCCCN(CC)Cc3ccccc3)c21` the outcome was “inactive”. For `Cc1ccc(Cn2c(SCCN3CCCCC3)nc3c2c(=O)n(C)c(=O)n3C)cc1`, the outcome was “inactive”. `O=C(O)C1C2C=CC(C2)C1C(=O)N1CCN(C/C=C/c2ccccc2)CC1` (stereo not drawn) was tested, and the outcome was “inactive”. `COc1ccc(C)c(NC(=O)NCCc2cnc[nH]2)c1` was tested, and the outcome was “inactive”. With `OCCC1CN(Cc2ccccc2-c2ccco2)CCN1Cc1ccccc1` (stereo not drawn) the outcome was “inactive”. For `COc1ccc(CCN(C)C(=O)C2CCCN(C3CCN(Cc4ccccc4)CC3)C2)cc1OC` (stereo not drawn), the outcome was “inactive”. For `CCOc1ccc(S(=O)(=O)Nc2cccc(C(=O)NCC(c3ccccc3)N(C)C)c2)cc1` (stereo not drawn), the outcome was “inactive”. `Cc1cc(C)cc(NC(=S)N2CCN(c3ncc(C(F)(F)F)cc3Cl)CC2)c1` was tested, and the outcome was “inactive”. `COc1ccc(C(CNC(=O)c2cccc(Br)c2)N2CCCC2)cc1` (stereo not drawn) was tested, and the outcome was “inactive”. For `CC(C)n1cnc2c(N(C)c3ccccc3)nc(N(CCN(C)C)Cc3ccccc3)nc21`, the outcome was “inactive”. `Cc1cccn2c(CNCCc3ccccn3)c(C(=O)N3CCOCC3)nc12` was tested, and the outcome was “inactive”. With `Cc1ccc(C)c(-n2cc(CNCCCn3cccn3)c(-c3ccccc3)n2)c1` the outcome was “inactive”. For `Cc1csc2c(N3CCN(C(=O)Nc4ccc(OC(F)(F)F)cc4)CC3)ncnc12`, the outcome was “inactive”. For `CN(CCc1ccccn1)C(=S)Nc1cccc(S(=O)(=O)N(C)C)c1`, the outcome was “inactive”. `Cc1ccc(NC(=S)NC2CC3CCC(C2)N3Cc2ccco2)c(C)c1` (stereo not drawn) was tested, and the outcome was “inactive”. With `COc1cc2c(cc1OC)C(C)N(C(=O)C(NC(=O)c1ccccc1)C(C)C)CC2` (stereo not drawn) the outcome was “inactive”. With `O=C(NC1CC1)C1=C[C@H](c2csc3ccccc23)C[C@H](OCc2ccc(CO)cc2)O1` the outcome was “inactive”. In the case of `Clc1ccc2nc(N3CCNCC3)nc(-c3ccccc3)c2c1`, the outcome is reported as “inactive”. `COc1ccc(C(CNC(=O)/C=C/c2c(Cl)nc3ccccn23)N(C)C)cc1` (stereo not drawn) was tested, and the outcome was “inactive”. With `CC(=O)n1cc([C@H]2C=C(C(=O)NCc3ccccc3)O[C@@H](OCc3ccc(CO)cc3)C2)c2ccccc21` the outcome was “inactive”. For `CCCn1ncc(CN2CCC(n3nccc3NC(=O)CCc3ccccc3)CC2)c1C`, the outcome was “inactive”. With `CC(=O)NC(CC(=O)NCC(c1ccco1)N(C)C)c1ccccc1` (stereo not drawn) the outcome was “inactive”. In the case of `COc1ccc(C(=O)NNC(=S)NC(=O)c2cccs2)cc1`, the outcome is reported as “inactive”. For `COCCn1nnnc1C(c1cc2ccc(OC)cc2[nH]c1=O)N1CCN(C2CCCCC2)CC1` (stereo not drawn), the outcome was “inactive”. In the case of `O=C(c1sc2ccccc2c1Cl)N(Cc1ccccc1)C1CCS(=O)(=O)C1` (stereo not drawn), the outcome is reported as “inactive”. For `O=c1c(Cc2ccc(F)cc2)c(O)ccn1CCc1cnc[nH]1`, the outcome was “inactive”.
